Tested on: Fibroblast
Test: Multiplex assay against human fibroblast
Type: toxicity, cell-based
Procedure, shortened: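 Hoechst33342, BioTracker Green Microtubule Cytoskeleton Dye, MitoTracker Red and Annexin V Alexa Fluor 680 were added to live cells at seeding, and imaging on a CQ1 microscope at 37°C and 5% CO2 followed compound addition. Gating by CellPathfinder machine learning separated cells into Hoechst high-intensity objects or normal cells, then normal cells into healthy, pyknosed or fragmented nuclei, then pyknosed cells into mitotic or apoptotic. Per cents of healthy-nucleus cells are reported for the tubulin, mitochondrial-mass and membrane-permeability phenotypes.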

[1] = 12 h, 1 µM, compound concentration 1 uM, replicate 1
[2] = 12 h, 1 µM, compound concentration 1 uM, replicate 2
[3] = 12 h, 10 µM, compound concentration 10 uM, replicate 1
[4] = 12 h, 10 µM, compound concentration 10 uM, replicate 2
[5] = 24 h, 1 µM, compound concentration 1 uM, replicate 1
[6] = 24 h, 1 µM, compound concentration 1 uM, replicate 2
[7] = 24 h, 10 µM, compound concentration 10 uM, replicate 1
[8] = 24 h, 10 µM, compound concentration 10 uM, replicate 2
[9] = 48 h, 1 µM, compound concentration 1 uM, replicate 1
[10] = 48 h, 1 µM, compound concentration 1 uM, replicate 2
[11] = 48 h, 10 µM, compound concentration 10 uM, replicate 1
[12] = 48 h, 10 µM, compound concentration 10 uM, replicate 2

CCn1c(-c2nonc2N)nc2cnc(Oc3cccc(NC(=O)c4ccc(OCCN5CCOCC5)cc4)c3)cc21 [GSK-269962A]
Population Apoptotic (%) [1]: 50%
Population Fragmented Nuclei (%) [1]: 29%
Population Healthy Nuclei (%) [1]: 36%
Population Hoechst High Intensity Objects (%) [1]: 12%
Population Membrane Permeable-Phenotype (%) [1]: 22%
Population Mitochondria Different-Phenotype (%) [1]: 2%
Population Mitotic Cells (%) [1]: 50%
Population Normal (%) [1]: 87%
Population Pyknosed Nuclei (%) [1]: 33%
Population Tubulin-Different-Phenotype (%) [1]: 46%
Total Cell Count [1]: 141
Population Apoptotic (%) [2]: 20%
Population Fragmented Nuclei (%) [2]: 20%
Population Healthy Nuclei (%) [2]: 72%
Population Hoechst High Intensity Objects (%) [2]: 2%
Population Membrane Permeable-Phenotype (%) [2]: 14%
Population Mitochondria Different-Phenotype (%) [2]: 16%
Population Mitotic Cells (%) [2]: 80%
Population Normal (%) [2]: 97%
Population Pyknosed Nuclei (%) [2]: 7%
Population Tubulin-Different-Phenotype (%) [2]: 14%
Total Cell Count [2]: 45
Population Apoptotic (%) [3]: 55%
Population Fragmented Nuclei (%) [3]: 40%
Population Healthy Nuclei (%) [3]: 28%
Population Hoechst High Intensity Objects (%) [3]: 12%
Population Membrane Permeable-Phenotype (%) [3]: 21%
Population Mitochondria Different-Phenotype (%) [3]: 47%
Population Mitotic Cells (%) [3]: 44%
Population Normal (%) [3]: 87%
Population Pyknosed Nuclei (%) [3]: 30%
Population Tubulin-Different-Phenotype (%) [3]: 83%
Total Cell Count [3]: 216
Population Apoptotic (%) [4]: 31%
Population Fragmented Nuclei (%) [4]: 20%
Population Healthy Nuclei (%) [4]: 57%
Population Hoechst High Intensity Objects (%) [4]: 7%
Population Membrane Permeable-Phenotype (%) [4]: 45%
Population Mitochondria Different-Phenotype (%) [4]: 97%
Population Mitotic Cells (%) [4]: 68%
Population Normal (%) [4]: 92%
Population Pyknosed Nuclei (%) [4]: 22%
Population Tubulin-Different-Phenotype (%) [4]: 100%
Total Cell Count [4]: 71
Population Apoptotic (%) [5]: 47%
Population Fragmented Nuclei (%) [5]: 21%
Population Healthy Nuclei (%) [5]: 47%
Population Hoechst High Intensity Objects (%) [5]: 14%
Population Membrane Permeable-Phenotype (%) [5]: 19%
Population Mitochondria Different-Phenotype (%) [5]: 9%
Population Mitotic Cells (%) [5]: 52%
Population Normal (%) [5]: 85%
Population Pyknosed Nuclei (%) [5]: 31%
Population Tubulin-Different-Phenotype (%) [5]: 41%
Total Cell Count [5]: 126
Population Apoptotic (%) [6]: 75%
Population Fragmented Nuclei (%) [6]: 11%
Population Healthy Nuclei (%) [6]: 77%
Population Hoechst High Intensity Objects (%) [6]: 2%
Population Membrane Permeable-Phenotype (%) [6]: 1%
Population Mitochondria Different-Phenotype (%) [6]: 10%
Population Mitotic Cells (%) [6]: 25%
Population Normal (%) [6]: 97%
Population Pyknosed Nuclei (%) [6]: 11%
Population Tubulin-Different-Phenotype (%) [6]: 14%
Total Cell Count [6]: 59
Population Apoptotic (%) [7]: 57%
Population Fragmented Nuclei (%) [7]: 37%
Population Healthy Nuclei (%) [7]: 42%
Population Hoechst High Intensity Objects (%) [7]: 12%
Population Membrane Permeable-Phenotype (%) [7]: 11%
Population Mitochondria Different-Phenotype (%) [7]: 58%
Population Mitotic Cells (%) [7]: 42%
Population Normal (%) [7]: 87%
Population Pyknosed Nuclei (%) [7]: 20%
Population Tubulin-Different-Phenotype (%) [7]: 81%
Total Cell Count [7]: 258
Population Apoptotic (%) [8]: 53%
Population Fragmented Nuclei (%) [8]: 30%
Population Healthy Nuclei (%) [8]: 52%
Population Hoechst High Intensity Objects (%) [8]: 5%
Population Membrane Permeable-Phenotype (%) [8]: 67%
Population Mitochondria Different-Phenotype (%) [8]: 97%
Population Mitotic Cells (%) [8]: 46%
Population Normal (%) [8]: 94%
Population Pyknosed Nuclei (%) [8]: 17%
Population Tubulin-Different-Phenotype (%) [8]: 100%
Total Cell Count [8]: 73
Population Apoptotic (%) [9]: 57%
Population Fragmented Nuclei (%) [9]: 28%
Population Healthy Nuclei (%) [9]: 58%
Population Hoechst High Intensity Objects (%) [9]: 11%
Population Membrane Permeable-Phenotype (%) [9]: 12%
Population Mitochondria Different-Phenotype (%) [9]: 3%
Population Mitotic Cells (%) [9]: 42%
Population Normal (%) [9]: 88%
Population Pyknosed Nuclei (%) [9]: 13%
Population Tubulin-Different-Phenotype (%) [9]: 29%
Total Cell Count [9]: 120
Population Apoptotic (%) [10]: 66%
Population Fragmented Nuclei (%) [10]: 27%
Population Healthy Nuclei (%) [10]: 69%
Population Hoechst High Intensity Objects (%) [10]: 12%
Population Membrane Permeable-Phenotype (%) [10]: 3%
Population Mitochondria Different-Phenotype (%) [10]: 0%
Population Mitotic Cells (%) [10]: 33%
Population Normal (%) [10]: 87%
Population Pyknosed Nuclei (%) [10]: 3%
Population Tubulin-Different-Phenotype (%) [10]: 22%
Total Cell Count [10]: 96
Population Apoptotic (%) [11]: 50%
Population Fragmented Nuclei (%) [11]: 36%
Population Healthy Nuclei (%) [11]: 50%
Population Hoechst High Intensity Objects (%) [11]: 20%
Population Membrane Permeable-Phenotype (%) [11]: 6%
Population Mitochondria Different-Phenotype (%) [11]: 38%
Population Mitotic Cells (%) [11]: 50%
Population Normal (%) [11]: 79%
Population Pyknosed Nuclei (%) [11]: 13%
Population Tubulin-Different-Phenotype (%) [11]: 80%
Total Cell Count [11]: 240
Population Healthy Nuclei (%) [12]: 58%
Population Hoechst High Intensity Objects (%) [12]: 22%
Population Membrane Permeable-Phenotype (%) [12]: 3%
Population Mitochondria Different-Phenotype (%) [12]: 17%
Population Normal (%) [12]: 77%
Population Pyknosed Nuclei (%) [12]: 4%
Population Tubulin-Different-Phenotype (%) [12]: 86%
Total Cell Count [12]: 172

Reference: ChEMBL document CHEMBL4689842, “EUbOPEN Chemogenomics Library wave 1” (2021)
